ChEMBL document CHEMBL1687913, “Structure-activity relationship, conformational and biological studies of temporin L analogues” (J Med Chem, 2011)
Converted amounts (≈) assume the structure as drawn. Where a SMILES comes first, the peptide text is derived from it. [ ]: non-standard residue; d: D form. Orn = NCCC[C@H](N)C(=O)O

What was measured:
[1] = test system: Pseudomonas syringae; test: Antibacterial activity against Pseudomonas syringae pv tobaci after 18 to 20 hrs by microbroth dilution method; format: functional
Procedure, shortened: (§1)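 CLSI microbroth dilution, adapted. Mid-log bacteria, 2 × 10^6 CFU/mL in Mueller-Hinton broth, mixed 1:1 with MH broth holding peptide in serial 2-fold dilutions in 20% ethanol (0.75-48 μM). Incubated 18-20 h at 37 °C; growth read as A600. MIC is the lowest concentration giving 100% growth inhibition.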

[2] = Toxicity in human erythrocytes assessed as hemolysis at 6 uM after 40 mins; format: cell-based, Erythrocyte; details: read-out: Activity
Procedure, shortened: (§2)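 Human red blood cells suspended in 0.9% (w/v) NaCl and incubated 40 min at 37 °C with gentle mixing with serial 2-fold peptide dilutions (peptide predissolved in 20% ethanol). Spun 5 min at 900g; supernatant read at 415 nm. Cells lysed in distilled water set the 100% lysis reference.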

[3] = test system: Enterococcus faecalis; test: Antibacterial activity against Enterococcus faecalis ATCC 29212 after 18 to 20 hrs by microbroth dilution method; format: functional; procedure, shortened: as §1
[4] = test system: Yersinia pseudotuberculosis; test: Antibacterial activity against Yersinia pseudotuberculosis YPIII after 18 to 20 hrs by microbroth dilution method; format: functional
Procedure, shortened: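 Broth microdilution adapted from CLSI. Mid-log bacteria at 2 × 10^6 CFU/mL in Mueller-Hinton broth were mixed 1:1 with MH broth containing peptide in serial 2-fold dilutions (peptide in 20% ethanol), 0.75-48 μM. Plates were incubated 18-20 h at 37 °C and growth was read as A600. MIC is the concentration giving 100% growth inhibition.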

[5] = Toxicity in human erythrocytes assessed as hemolysis at 1.5 uM after 40 mins; format: cell-based, Erythrocyte; details: read-out: Activity; procedure, shortened: as §2
[6] = test system: Pseudomonas aeruginosa; test: Antibacterial activity against Pseudomonas aeruginosa ATCC 27853 after 18 to 20 hrs by microbroth dilution method; format: functional; procedure, shortened: as §1
[7] = test system: Staphylococcus epidermidis; test: Antibacterial activity against Staphylococcus epidermidis ATCC 12228 after 18 to 20 hrs by microbroth dilution method; format: functional; procedure, shortened: as §1
[8] = test system: Priestia megaterium; test: Antibacterial activity against Bacillus megaterium Bm11 after 18 to 20 hrs by microbroth dilution method; format: functional; procedure, shortened: as §1
[9] = Toxicity in human erythrocytes assessed as hemolysis at 12 uM after 40 mins; format: cell-based, Erythrocyte; details: read-out: Activity; procedure, shortened: as §2
[10] = test system: Saccharomyces cerevisiae; test: Antifungal activity against Saccharomyces cerevisiae after 18 to 20 hrs by microbroth dilution method; format: functional
Procedure, shortened: (§3)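 Yeasts tested by adapted CLSI microbroth dilution in Winge medium. Peptide given in serial 2-fold dilutions (0.75-48 μM, made in 20% ethanol). Incubation 18-20 h at 30 °C, read at A600. MIC taken as the concentration giving complete (100%) growth inhibition.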

[11] = test system: Acinetobacter baumannii; test: Antibacterial activity against Acinetobacter baumannii ATCC 19606 after 18 to 20 hrs by microbroth dilution method; format: functional; procedure, shortened: as §1
[12] = test system: Staphylococcus aureus; test: Antibacterial activity against Staphylococcus aureus ATCC 25923 after 18 to 20 hrs by microbroth dilution method; format: functional; procedure, shortened: as §1
[13] = test system: Candida albicans; test: Antifungal activity against Candida albicans ATCC 10231 after 18 to 20 hrs by microbroth dilution method; format: functional; procedure, shortened: as §3
[14] = test system: Schizosaccharomyces pombe; test: Antifungal activity against Schizosaccharomyces pombe after 18 to 20 hrs by microbroth dilution method; format: functional; procedure, shortened: as §3
[15] = test system: Pseudomonas aeruginosa; test: Antibacterial activity against Pseudomonas aeruginosa ATCC 15692 after 18 to 20 hrs by microbroth dilution method; format: functional; procedure, shortened: as §1
[16] = Toxicity in human erythrocytes assessed as hemolysis at 24 uM after 40 mins; format: cell-based, Erythrocyte; details: read-out: Activity; procedure, shortened: as §2
[17] = test system: Streptococcus pyogenes; test: Antibacterial activity against Streptococcus pyogenes ATCC 21547 after 18 to 20 hrs by microbroth dilution method; format: functional; procedure, shortened: as §1
[18] = test system: Staphylococcus capitis; test: Antibacterial activity against Staphylococcus capitis after 18 to 20 hrs by microbroth dilution method; format: functional; procedure, shortened: as §1
[19] = test system: Escherichia coli; test: Antibacterial activity against Escherichia coli ATCC 25922 after 18 to 20 hrs by microbroth dilution method; format: functional; procedure, shortened: as §1
[20] = Toxicity in human erythrocytes assessed as hemolysis at 3 uM after 40 mins; format: cell-based, Erythrocyte; details: read-out: Activity; procedure, shortened: as §2
[21] = test system: Acinetobacter junii; test: Antibacterial activity against […] Acinetobacter junii RT-4 after 18 to 20 hrs by microbroth dilution method; format: functional; procedure, shortened: as §1
[22] = test system: Staphylococcus aureus; test: Antibacterial activity against Staphylococcus aureus Cowan I after 18 to 20 hrs by microbroth dilution method; format: functional; procedure, shortened: as §1
[23] = test system: Escherichia coli; test: Antibacterial activity against Escherichia coli D21 after 18 to 20 hrs by microbroth dilution method; format: functional; procedure, shortened: as §1

| Compound | MIC [1] | hemolysis at 40 min, 6 µM [2] | MIC [3] | MIC [4] | hemolysis at 40 min, 1.5 µM [5] | MIC [6] | MIC [7] | MIC [8] | hemolysis at 40 min, 12 µM [9] | MIC [10] | MIC [11] | MIC [12] | MIC [13] | MIC [14] | MIC [15] | hemolysis at 40 min, 24 µM [16] | MIC [17] | MIC [18] | MIC [19] | hemolysis at 40 min, 3 µM [20] | also measured |
| --- | --- | --- | --- | --- | --- | --- | --- | --- | --- | --- | --- | --- | --- | --- | --- | --- | --- | --- | --- | --- | --- |
| CC(C)C[C@H](NC(=O)[C@H](CC(C)C)NC(=O)[C@H](CCCNC(=N)N)NC(=O)CNC(=O)[C@H](CC(C)C)NC(=O)[C@H](CC(C)C)NC(=O)[C@H](CCCCN)NC(=O)[C@H](CO)NC(=O)[C@H](CC(C)C)NC(=O)[C@H](Cc1c[nH]c2ccccc12)NC(=O)[C@H](CCC(N)=O)NC(=O)[C@H](CC(C)C)NC(=O)[C@@H](N)CC(C)C)C(N)=O (H-LLQWLSKLLGRLL-NH2) | 6 µM (≈ 9.31 µg/mL) | 25% | 3 µM (≈ 4.66 µg/mL) | 3 µM (≈ 4.66 µg/mL) | 4% | 24 µM (≈ 37.2 µg/mL) | 1.5 µM (≈ 2.33 µg/mL) | 1.5 µM (≈ 2.33 µg/mL) | 73% | 3 µM (≈ 4.66 µg/mL) | 12 µM (≈ 18.6 µg/mL) | 3 µM (≈ 4.66 µg/mL) | 6 µM (≈ 9.31 µg/mL) | 3 µM (≈ 4.66 µg/mL) | 12 µM (≈ 18.6 µg/mL) | 100% | 6 µM (≈ 9.31 µg/mL) | 1.5 µM (≈ 2.33 µg/mL) | 6 µM (≈ 9.31 µg/mL) | 9% | MIC [21]: 24 µM (≈ 37.2 µg/mL); MIC [22]: 1.5 µM (≈ 2.33 µg/mL); MIC [23]: 12 µM (≈ 18.6 µg/mL) |
| CC[C@H](C)[C@H](NC(=O)[C@H](CCCNC(=N)N)NC(=O)CNC(=O)[C@H](CC(C)C)NC(=O)[C@H](Cc1ccccc1)NC(=O)[C@H](CCCCN)NC(=O)[C@H](CO)NC(=O)[C@H](Cc1ccccc1)NC(=O)[C@H](Cc1c[nH]c2ccccc12)NC(=O)[C@H](CCC(N)=O)NC(=O)[C@@H](NC(=O)[C@@H](N)Cc1ccccc1)C(C)C)C(=O)N[C@@H](CC(C)C)C(N)=O [TEMPORIN L] | 6 µM (≈ 9.84 µg/mL) | 48% | 6 µM (≈ 9.84 µg/mL) | 3 µM (≈ 4.92 µg/mL) | 3% | > 48 µM | 3 µM (≈ 4.92 µg/mL) | 1.5 µM (≈ 2.46 µg/mL) | 92% | 6 µM (≈ 9.84 µg/mL) | 6 µM (≈ 9.84 µg/mL) | 3 µM (≈ 4.92 µg/mL) | 12 µM (≈ 19.7 µg/mL) | 6 µM (≈ 9.84 µg/mL) | 24 µM (≈ 39.4 µg/mL) | 94% | 6 µM (≈ 9.84 µg/mL) | 1.5 µM (≈ 2.46 µg/mL) | 12 µM (≈ 19.7 µg/mL) | 13% | MIC [21]: 3 µM (≈ 4.92 µg/mL); MIC [22]: 3 µM (≈ 4.92 µg/mL); MIC [23]: 12 µM (≈ 19.7 µg/mL) |
| CC[C@H](C)[C@H](NC(=O)[C@H](CCCN)NC(=O)CNC(=O)[C@H](CC(C)C)NC(=O)[C@H](Cc1ccccc1)NC(=O)[C@H](CCCCN)NC(=O)[C@H](CO)NC(=O)[C@H](Cc1ccccc1)NC(=O)[C@H](Cc1c[nH]c2ccccc12)NC(=O)[C@@H]1CCCN1C(=O)[C@@H](NC(=O)[C@@H](N)Cc1ccccc1)C(C)C)C(=O)N[C@@H](CC(C)C)C(N)=O (H-FVPWFSKFLG[Orn]IL-NH2) | 12 µM (≈ 18.8 µg/mL) | 2% | 12 µM (≈ 18.8 µg/mL) | 6 µM (≈ 9.4 µg/mL) | 0.7% | 48 µM (≈ 75.2 µg/mL) | 6 µM (≈ 9.4 µg/mL) | 6 µM (≈ 9.4 µg/mL) | 12% | 6 µM (≈ 9.4 µg/mL) | 12 µM (≈ 18.8 µg/mL) | 12 µM (≈ 18.8 µg/mL) | 6 µM (≈ 9.4 µg/mL) | 12 µM (≈ 18.8 µg/mL) | 48 µM (≈ 75.2 µg/mL) | 72% | 6 µM (≈ 9.4 µg/mL) | 6 µM (≈ 9.4 µg/mL) | 12 µM (≈ 18.8 µg/mL) | 1% | MIC [21]: 6 µM (≈ 9.4 µg/mL); MIC [22]: 3 µM (≈ 4.7 µg/mL); MIC [23]: 24 µM (≈ 37.6 µg/mL) |
| CC[C@H](C)[C@H](NC(=O)[C@H](CCCCN)NC(=O)CNC(=O)[C@H](CC(C)C)NC(=O)[C@H](Cc1ccccc1)NC(=O)[C@H](CCCCN)NC(=O)[C@H](CO)NC(=O)[C@H](Cc1ccccc1)NC(=O)[C@H](Cc1c[nH]c2ccccc12)NC(=O)[C@H](CCC(N)=O)NC(=O)[C@@H](NC(=O)[C@@H](N)Cc1ccccc1)C(C)C)C(=O)N[C@@H](CC(C)C)C(N)=O (H-FVQWFSKFLGKIL-NH2) | 24 µM (≈ 38.7 µg/mL) | 14% | 12 µM (≈ 19.3 µg/mL) | 6 µM (≈ 9.67 µg/mL) | 2.6% | 48 µM (≈ 77.4 µg/mL) | 6 µM (≈ 9.67 µg/mL) | 3 µM (≈ 4.84 µg/mL) | 59% | 6 µM (≈ 9.67 µg/mL) | 6 µM (≈ 9.67 µg/mL) | 6 µM (≈ 9.67 µg/mL) | 12 µM (≈ 19.3 µg/mL) | 6 µM (≈ 9.67 µg/mL) | 24 µM (≈ 38.7 µg/mL) | 100% | 6 µM (≈ 9.67 µg/mL) | 6 µM (≈ 9.67 µg/mL) | 12 µM (≈ 19.3 µg/mL) | 5% | MIC [21]: 6 µM (≈ 9.67 µg/mL); MIC [22]: 12 µM (≈ 19.3 µg/mL); MIC [23]: 24 µM (≈ 38.7 µg/mL) |
